The results in this text go back to ChEMBL document CHEMBL1641604, “Application of p21 and klf2 reporter gene assays to identify selective histone deacetylase inhibitors for cancer therapy” (Bioorg Med Chem Lett, 2011).

The term GI50 denotes the concentration at which growth is held to half of that of the control. Higher therefore signals less potent growth inhibition. What is called IC50 is the concentration that gives 50% inhibition. Lower therefore signals higher potency.

In assay [1] the test system is A204. Put plainly: Induction of klf2 promoter gene in human A204 cells assessed as percent induction activity at 10 uM relative to SNDX-275. It is filed as functional.
Assay [2] has as its system HCT-116. Put plainly: Induction of apoptosis in human HCT116 cells after 48 hrs by annexin V/FACS analysis. It is filed as functional, cell-based. Put shortly: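 HCT-116 cells exposed for 48 h to several concentrations or vehicle. Apoptosis was scored as percent annexin V-positive cells by FACS.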
On the technique in general: Flow cytometry measures light scatter and fluorescence of single cells or particles in a stream.

Assay [3] has as its system HCT-116. Put plainly: Induction of acetylated H4 level in human HCT116 cells after 24 hrs. It is filed as functional, cell-based. Put shortly:
(§1)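 HCT-116 cells treated for 24 h across a range of concentrations. Acetylated histone H4 and endogenous p21, or cell-cycle distribution, were assessed.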

The subject of assay [4] is HeLa. As to the kind of experiment: Antiproliferative activity against human HeLa cells after 72 hrs by tetrazolium dye assay. In kind it is functional. The method in brief:
(§2)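 Tetrazolium dye proliferation assay over 72 h, with half-log serial dilutions from 30 µM down to 100 nM. GI50 was derived from the dose-response.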

Another assay addresses Histone deacetylase 1 (Homo sapiens, UniProt Q13547). Put plainly: Inhibition of HDAC1.
Assay [5] concerns HCT-116. As to the kind of experiment: Induction of endogenous p21 level in human HCT116 cells after 24 hrs. In kind it is functional, cell-based. Put shortly:
as §1

The test system of assay [6] is HCT-116. As to the kind of experiment: Antiproliferative activity against human HCT116 cells after 72 hrs by tetrazolium dye assay. In kind it is functional. As to conditions: HCT-116, 72 h. Put shortly: as §2
Assay [7] deals with HeLa. Put plainly: Selectivity ratio for induction of p21 promoter gene in human HeLa cells to induction of klf2 promoter gene in human A204 cells at 3 uM. It is filed as functional.
A further assay addresses Histone deacetylase 3 (Homo sapiens, UniProt O15379).
Assay [8] concerns HCT-116. As to the kind of experiment: Cell cycle arrest in human HCT116 cells after 24 hrs. It is filed as functional, cell-based. Put shortly:
as §1

The next assay has as its system U2OS. As to the kind of experiment: Antiproliferative activity against human U2OS cells after 72 hrs by tetrazolium dye assay. In kind it is functional. Put shortly: as §2
Another assay has as its system HL-60. As to the kind of experiment: Antiproliferative activity against human HL60 cells after 72 hrs by tetrazolium dye assay. As to conditions: HL-60, 72 h. In kind it is functional. Put shortly:
as §2

In a further assay the test system is MCF7. As to the kind of experiment: Antiproliferative activity against human MCF7 cells after 72 hrs by tetrazolium dye assay. It is filed as functional. As to conditions: MCF7, 72 h. Put shortly: as §2
Assay [9] deals with A204. Put plainly: Induction of klf2 promoter gene in human A204 cells assessed as percent induction activity at 3 uM relative to SNDX-275. It is filed as functional.
Assay [10] concerns HeLa. Put plainly: Induction of p21 promoter gene in human HeLa cells assessed as percent induction activity at 10 uM relative to SNDX-275. It is filed as functional.
For assay [11], the system named is HeLa. Put plainly: Selectivity ratio for induction of p21 promoter gene in human HeLa cells to induction of klf2 promoter gene in human A204 cells at 10 uM. In kind it is functional.
Assay [12] has as its system HeLa. As to the kind of experiment: Induction of p21 promoter gene in human HeLa cells assessed as percent induction activity at 3 uM relative to SNDX-275. In kind it is functional.
The target in another assay is Histone deacetylase 2 (Homo sapiens, UniProt Q92769). Put plainly: Inhibition of HDAC2.
Chain of Histone deacetylase 2 (Q92769 whole entry): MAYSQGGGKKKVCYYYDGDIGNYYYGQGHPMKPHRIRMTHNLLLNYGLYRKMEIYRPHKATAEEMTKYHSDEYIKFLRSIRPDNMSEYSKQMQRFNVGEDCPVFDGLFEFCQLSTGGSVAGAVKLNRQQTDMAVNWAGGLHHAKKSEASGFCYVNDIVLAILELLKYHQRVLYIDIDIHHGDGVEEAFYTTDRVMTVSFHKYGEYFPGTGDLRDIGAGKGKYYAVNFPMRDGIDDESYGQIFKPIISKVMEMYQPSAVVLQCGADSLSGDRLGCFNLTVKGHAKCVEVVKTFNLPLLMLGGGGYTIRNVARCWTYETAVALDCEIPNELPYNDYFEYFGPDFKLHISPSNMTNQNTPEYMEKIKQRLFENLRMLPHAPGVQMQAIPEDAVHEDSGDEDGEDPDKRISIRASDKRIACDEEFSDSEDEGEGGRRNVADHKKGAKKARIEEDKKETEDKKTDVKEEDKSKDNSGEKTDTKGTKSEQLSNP
The subject of a further assay is HepG2. Put plainly: Antiproliferative activity against human HepG2 cells after 72 hrs by tetrazolium dye assay. As to conditions: HepG2, 72 h. It is filed as functional. The method in brief: as §2
The subject of assay [13] is HeLa. As to the kind of experiment: Antiproliferative activity against human HeLa cells assessed as growth at 3 uM after 24 hrs. It is filed as functional. As to conditions: read-out: Activity. Put shortly: (§3)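 HeLa and A204 cells exposed to test agents at 3 or 10 µM for 24 h. Growth is expressed as percent of vehicle-treated control cells.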
For assay [14], the system named is A204. As to the kind of experiment: Antiproliferative activity against human A204 cells assessed as growth at 3 uM after 24 hrs. As to conditions: A204, 24 h, read-out: Activity. In kind it is functional. Put shortly: as §3
Assay [15] deals with HeLa. As to the kind of experiment: Antiproliferative activity against human HeLa cells assessed as growth at 10 uM after 24 hrs. It is filed as functional. The conditions noted are these: read-out: Activity. Put shortly:
as §3

Assay [16] has as its system A204. Put plainly: Antiproliferative activity against human A204 cells assessed as growth at 10 uM after 24 hrs. As to conditions: A204, 24 h, read-out: Activity. It is filed as functional. Put shortly:
as §3

Chain of Histone deacetylase 1 (Q13547 whole entry): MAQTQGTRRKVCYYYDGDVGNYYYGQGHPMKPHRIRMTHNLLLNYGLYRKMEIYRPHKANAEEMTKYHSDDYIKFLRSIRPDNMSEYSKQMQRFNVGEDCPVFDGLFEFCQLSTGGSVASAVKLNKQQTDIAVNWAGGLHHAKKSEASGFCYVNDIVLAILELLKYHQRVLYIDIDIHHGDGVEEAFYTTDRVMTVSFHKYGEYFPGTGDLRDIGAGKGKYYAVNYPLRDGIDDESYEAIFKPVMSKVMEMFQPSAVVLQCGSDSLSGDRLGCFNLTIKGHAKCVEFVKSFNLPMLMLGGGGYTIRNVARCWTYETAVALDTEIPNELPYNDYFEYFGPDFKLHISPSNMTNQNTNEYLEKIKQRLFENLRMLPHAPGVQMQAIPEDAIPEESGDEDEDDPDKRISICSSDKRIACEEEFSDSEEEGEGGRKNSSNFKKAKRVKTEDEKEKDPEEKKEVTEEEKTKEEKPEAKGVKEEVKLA
Chain of Histone deacetylase 3 (O15379 whole entry): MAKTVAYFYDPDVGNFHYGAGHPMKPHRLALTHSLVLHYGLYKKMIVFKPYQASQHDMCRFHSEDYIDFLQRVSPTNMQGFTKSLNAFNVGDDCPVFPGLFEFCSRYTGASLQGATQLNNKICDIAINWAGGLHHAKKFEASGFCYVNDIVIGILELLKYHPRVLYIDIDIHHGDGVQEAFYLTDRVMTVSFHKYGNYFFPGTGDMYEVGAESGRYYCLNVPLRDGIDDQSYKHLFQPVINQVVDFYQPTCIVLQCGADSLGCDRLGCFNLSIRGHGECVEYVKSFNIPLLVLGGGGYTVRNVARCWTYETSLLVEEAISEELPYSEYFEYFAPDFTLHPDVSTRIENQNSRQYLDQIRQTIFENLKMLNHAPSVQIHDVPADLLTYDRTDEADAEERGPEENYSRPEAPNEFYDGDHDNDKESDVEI

Regarding `Nc1ccccc1NC(=O)/C=C/c1ccc(C(NCCN2CCOCC2)C(=O)Nc2ccc(C(F)(F)F)cc2)cc1` (stereo unspecified), the Activity in the assay with A204 [1] is 38%; in the assay on HCT-116 [2] it was “Dose-dependent effect”; in the assay on HCT-116 [3] it was “Dose-dependent effect”; with HCT-116 [5] it was “Dose-dependent effect”; in the assay on HeLa [7], 1.4; in the assay on HCT-116 [8], “Dose-dependent effect”. In addition, the Activity came out at 64% in the assay on A204 [9], 116% in the assay on HeLa [10], 3.1 with HeLa [11] and 86% in the assay on HeLa [12]. Further, the GI50 in the assay with HeLa [4] was 2200 nM; in the assay on HCT-116 [6], 1000 nM; with U2OS it was 1000 nM; in the assay with HL-60, 400 nM; in the assay on MCF7, 1900 nM; with HepG2, 1700 nM. Moreover, the IC50 against Histone deacetylase 1 is 60 nM; against Histone deacetylase 3, 460 nM; on Histone deacetylase 2, 290 nM.
As for `Nc1ccccc1NC(=O)/C=C/c1ccc(C(NCCC2CCOCC2)C(=O)Nc2ccc(C(F)(F)F)cc2)cc1` (stereo unspecified), the Activity came to 58% in the assay with A204 [1]; 1 in the assay with HeLa [7]; 55% in the assay with A204 [9]; 64% in the assay with HeLa [10]; 1.1 in the assay on HeLa [11]; 53% with HeLa [12]. In addition, the IC50 on Histone deacetylase 1 was 200 nM; on Histone deacetylase 3 it was 1000 nM; at Histone deacetylase 2, 800 nM.
Consider `Nc1ccccc1NC(=O)/C=C/c1ccc(C(NCCN2CCCCC2)C(=O)Nc2ccc(-c3ccc(C4CC4)cc3)cc2)cc1` (stereo unspecified), for which the Activity in the assay on A204 [1] is 90%; in the assay with HeLa [7] it was 2.2; in the assay with A204 [9], 65%; with HeLa [10] it was 187%; in the assay with HeLa [11], 2.1; in the assay with HeLa [12], 143%. The values for the IC50 on Histone deacetylase 1, at Histone deacetylase 3 and at Histone deacetylase 2 were 50 nM, 360 nM and 240 nM, respectively. The growth at 3 µM in the assay on HeLa [13] is 103%; in the assay with A204 [14] it was 93%. The growth at 10 µM with HeLa [15] amounted to 81%; with A204 [16], 89%.
